Reference: ChEMBL document CHEMBL1151196, “Chemical constituents from the mangrove plant, Aegiceras corniculatum” (J Nat Prod, 2004)
In brackets after ≈: the same amount, converted by molar mass.

Columns and labels:
Assay type in all cases: functional, cell-based
U-937 = assay: Cytotoxicity against human U937 cells after 48 hrs by MTT assay; conditions: U-937, 48 h
Procedure, shortened: (§1)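 Cells kept in RPMI-1640 with 10% FBS, penicillin and streptomycin, at 37 °C under 5% CO2. Seeded at 2000/mL and grown 24 h, then given serial dilutions (100 to 1 μg/mL; DMSO stock diluted in medium). Vehicle control was 0.1% DMSO. After 48 h, MTT added for 4 h. Formazan dissolved in acid-isopropanol and read at 570 nm. Run in triplicate.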

Bel-7402 = assay: Cytotoxicity against human Bel7402 cells after 48 hrs by MTT assay; conditions: Bel-7402, 48 h; procedure, shortened: as §1
HeLa = assay: Cytotoxicity against human HeLa cells after 48 hrs by MTT assay; procedure, shortened: as §1
HL-60 = assay: Cytotoxicity against human HL60 cells after 48 hrs by MTT assay; conditions: HL-60, 48 h; procedure, shortened: as §1

SMILES	IC50 (U-937) [µg/mL]	IC50 (Bel-7402) [µg/mL]	IC50 (HeLa) [µg/mL]	IC50 (HL-60) [µg/mL]
CCCCCCCCCCCC1=C(O)C(=O)c2c(oc3cc(OC)c(O)c(CCCCCCCCCCC)c23)C1=O	> 100	> 100	> 100	> 100
CCCCCCCCCc1cc(O)cc(O)c1OC	> 100	> 100	> 100	> 100
CCCCCCCCCCCC1=C(O)C(=O)C=C(OCC)C1=O	1.3 (≈ 4.03 µM)	2.7 (≈ 8.37 µM)	3.9 (≈ 12.1 µM)	2.5 (≈ 7.75 µM)
CCCCCCCCCCCC1=C(O)C(=O)c2c(oc3c(CCCCCCCCCCC)c(O)c(OC)cc23)C1=O	> 100	> 100	> 100	> 100
COc1cc2c(c(OC)c1OC)-c1ccc(OC)c(=O)cc1[C@@H](NC(C)=O)CC2 [COLCHICINE]	0.1 (≈ 0.25 µM)	0.4 (≈ 1 µM)		
CCCCCCCCCCCC1=C(O)C(=O)c2c(CCCCCCCCCCC)cc(O)cc2C1=O	> 100	> 100	> 100	> 100
CCCCCCCCCCCC1=C(OC(C)=O)C(=O)C=C(OC)C1=O	> 100	> 100	> 100	> 100
CCCCCCCCCCCC1=C(O)C(=O)C=C(OC)C1=O [5-O-METHYLEMBELIN]	1.5 (≈ 4.86 µM)	3.6 (≈ 11.7 µM)	9 (≈ 29.2 µM)	3 (≈ 9.73 µM)
CCCCCCCCCCCC1=CC(=O)C=C(OC)C1=O	> 100	> 100	> 100	> 100
CCCCCCCCCCCC1=C(O)/C(=C2\C(=O)Oc3c2cc(OC)c(O)c3CCCCCCCCCCC)OC1=O	> 100	> 100	> 100	> 100
